Sampled rows, rich in hits. Any-hit rate of the full collection: about 2.4%.
SR-BI DiI-HDL act = activators of SR-BI mediated DiI-HDL uptake, primary screen, ldlA[mSR-BI] CHO cells, DiI fluorescence; actives 0.096% (n = 320,000); 3 h; 100 = double the neutral-control signal; activation, % at 12.5 µM;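 active = mean replicate activation of at least 60% and every replicate at or above 60%; inconclusive = mean or all-replicate condition met, but not both; inactive = mean below 60% and not all replicates reaching 60%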;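 also: 0% = median plate neutral-control signal and 100% = twice that signal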
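system = CHO ldlA[mSR-BI] cells, LDL receptor-null, SR-BI overexpressing | medium = Ham's F12 with 0.5% BSA, HEPES 25 mM, pH 7.4 | probe or stimulus = DiI-HDL 10 µg/mL | compound dosing = single-point compound dose | incubation = compound exposure 3 h, 37 °C | technique = DiI fluorescence, bottom read | read-out = cell-associated DiI fluorescence as measure of HDL uptake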
MIN6 prolif = inducers of MIN6 beta-cell proliferation, primary screen, ATP luminescence, uHTS; MIN6 cells proliferation, ATPlite luminescence, 48 h; cells starved in 0.2% serum; 100% = growth in 10% serum; proliferation, % at 10 µM; actives 0.29% (n = 330,000); AID 2380, 2010;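 active = compounds whose signal lies at least 3.5 SD above the mean of all wells on their plate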;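 also: 0% = DMSO-treated cells in low-serum medium and 100% = 10% serum control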
HTR2A ag = mouse Htr2a agonists via beta-arrestin recruitment, primary screen, cell-based, luminescence; CHO-K1 mHTR2A beta-arrestin complementation; percent of 30 µM serotonin response; activation, % at 7.6 µM; actives 0.66% (n = 360,000); AID 624169, 2012;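 active = activation above a run cutoff, the mean activation of all tested compounds plus 3 SD, cut at about 14% in these data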;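 also: 0% = plate median of compound wells and 100% = 30 µM serotonin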
Calb FLC = C. albicans growth inhibition with fluconazole, primary screen, CaCi-2 strain, Alamar Blue fluorescence | C. albicans CaCi-2 + fluconazole, 48 h | growth inhibition, % (test concentration not listed) | actives 0.57% (n = 300,000) | AID 1979, 2009;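 active = growth inhibition above about 58% in most replicates, limit read from the data, passing the limit was not always enough; inconclusive = exactly half the replicates above a set limit; inactive = most replicates below a set limit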;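 also: all wells also contain fluconazole at 8 µg/ml as a sub-toxic cotreatment; 0% = median of DMSO wells and 100% = median of geldanamycin control wells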
SR-BI DiI inh = inhibitors of SR-BI mediated HDL lipid uptake, primary screen, ldlA[mSR-BI] cells, fluorescence, single point. Scavenger receptor class B member 1 (Mus musculus), Q61009. ldlA[mSR-BI] CHO cells, DiI-HDL uptake fluorescence, 3 h. inhibition, % at 12.5 µM. actives 0.96% (n = 320,000). AID 488896, 2010;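 active = mean replicate inhibition of at least 70% and a set share of replicates each scoring 70 or more; inconclusive = meets just one of the two criteria; inactive = fails both criteria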;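 also: 0% = median of neutral control wells and 100% = median of positive control wells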
Target sequence (Q61009 whole entry, looked up): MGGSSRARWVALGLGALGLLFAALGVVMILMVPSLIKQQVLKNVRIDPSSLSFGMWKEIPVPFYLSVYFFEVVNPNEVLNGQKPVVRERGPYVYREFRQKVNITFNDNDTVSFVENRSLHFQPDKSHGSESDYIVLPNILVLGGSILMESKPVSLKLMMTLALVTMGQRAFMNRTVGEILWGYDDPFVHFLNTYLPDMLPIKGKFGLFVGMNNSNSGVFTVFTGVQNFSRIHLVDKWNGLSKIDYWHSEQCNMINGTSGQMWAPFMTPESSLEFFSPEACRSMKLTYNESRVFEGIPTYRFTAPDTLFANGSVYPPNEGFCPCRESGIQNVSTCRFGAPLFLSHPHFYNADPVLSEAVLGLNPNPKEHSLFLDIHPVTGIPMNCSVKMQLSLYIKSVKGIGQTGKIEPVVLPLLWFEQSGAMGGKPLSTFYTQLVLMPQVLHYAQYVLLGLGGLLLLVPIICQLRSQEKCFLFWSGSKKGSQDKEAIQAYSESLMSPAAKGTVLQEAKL
Insulin prom up = insulin promoter activators in MIN6 cells, imaging, high-content screening, mouse beta cells | z-score at 5 µM | AID 1625, 2009 | MIN6 insulin promoter-GFP reporter; hits give high values | actives 0.3% (n = 190,000);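 active = z-score above 3 at 5 µM with at least 500 cells counted in the well; inconclusive = wells under 500 cells, flagged as cytotoxic or low count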
* hit, by the source's call; ? = inconclusive; . = not tested or not shown.

SMILES	SR-BI DiI-HDL act	MIN6 prolif	HTR2A ag	Calb FLC	SR-BI DiI inh	Insulin prom up
CNc1cc(Cl)c2nonc2c1[N+](=O)[O-]	9	.	-9	100*	-9	-0.63
CCn1nc(-c2ccccc2)nc2c(=O)n(C)c(=O)nc1-2	17	-5	1	90*	-17	?
O=C(N/N=C/c1c(O)n(Cc2ccc(F)cc2)c(=O)[nH]c1=O)c1ccccc1	-75	1	-4	-21	75*	0.35
COc1ccc(CCNC2CCCCCC2)cc1	-9	-3	-3	-7	9	.
COc1ccc(C(c2nnnn2-c2ccc3c(c2)OCCO3)N2CCC3(CC2)C(=O)NCN3c2ccccc2)cc1 (stereo unspecified)	.	.	-2	.	.	.
C[C@]12CCC(=O)C[C@H]1CC[C@@H]1[C@@H]2CC[C@]2(C)[C@@H](O)CC[C@@H]12	.	-1	.	.	.	.
CC/C(CC(c1ccccc1)c1c(O)c2ccccc2oc1=O)=N\NC(N)=S (stereo unspecified)	-80	-2	1	28	80*	-0.06
C=C1C(=O)O[C@@H]2C[C@@H](C)[C@@H]3C4OC4C(=O)[C@@]3(C)[C@@H](O)[C@H]12 (stereo partly specified)	16	-8	-10	77*	-16	.
O=C(N/N=C/c1c(O)n(C2CC2)c(=S)[nH]c1=O)c1ccccc1O	-92	1	4	3	92*	-0.49
CC(C)(C)c1ccc(CSc2cnn(C(C)(C)C)c(=O)c2Cl)cc1	7	-6	4	84*	-7	.
Cc1ccc2c(C)c3ccc4ccccc4c3c[n+]2c1	5	.	5	.	-5	.
Cc1cccc(NP(=O)(Oc2ccccc2)Oc2ccccc2)c1C	-76	-4	-10	3	76*	.
CC1Oc2cc3c(-c4c(O)cc(O)c5c(O)c6c(cc45)OC(C)C(C)C6=O)c(O)cc(O)c3c(O)c2C(=O)C1C (stereo unspecified)	-80	-6	-4	-12	80*	-1.7
CC1=CC(C)CC(C)OC(=O)CC(c2ccc(O)cc2)NC(=O)C(Cc2c(Br)[nH]c3ccccc23)N(C)C(=O)C(C)NC(=O)C(C)C1 (stereo unspecified)	39	.	7	.	-39	.
Cc1ccccc1-n1c(O)c(/C=N/NC(=O)c2ccccc2O)c(=O)[nH]c1=S	-109	4	-1	-23	109*	0.79
O=C(N/N=C/c1c(O)n(CCC2=CCCCC2)c(=S)[nH]c1=O)c1ccccc1	-61	-3	4	98*	61	.
COC(=O)C1=C(c2cc3ccccc3s2)C[C@@H]2CC[C@H]1N2C(=O)NC1CCCCC1	-8	6	-9	-19	8	.
COC(=O)C1=C(c2ccc(S(C)(=O)=O)cc2)C[C@@H]2CC[C@H]1N2C(=O)NCc1ccc(C(F)(F)F)cc1	-10	4	-2	-5	10	.
C=C(C)C(Cc1c(OC)ccc(C(=O)/C=C/c2ccc(O)cc2)c1O)OO (stereo unspecified)	-62	-6	-2	.	62	.
COc1ccc2c(c1)C13CCN4CC5=CCOC6CC(=O)N2C1C6C5CC43 (stereo unspecified)	.	.	3	.	.	.
COC(=O)C1=C(C)NC(=S)NC1c1ccc(N(CCCl)CCCl)cc1Cl (stereo unspecified)	-85	.	-4	.	85*	.
CCOC(=O)[C@]12Cc3cc(Cl)ccc3[C@H]1N(C1CCCCC1)C(=O)c1cc(OC)ccc12	.	.	2	.	.	.
Cc1ccc(C[n+]2c(-c3ccc(C)cc3)cc(-c3ccc(C)cc3)cc2-c2ccc(C)cc2)cc1	-8	-7	17*	3	8	.
COC(=O)C1=C(c2ccc(Cl)c(C(F)(F)F)c2)C[C@@H]2CC[C@H]1N2C(=O)NC1CCCCC1	-10	-7	-2	.	10	.
Cc1ccccc1NC(=O)NCCN1CC1	37	-1	-4	4	-37	.
Cn1c(O)c(C(=O)c2ccccc2F)c(=O)n(C)c1=O	-6	2	-4	5	6	-0.15
CN1CC(C#N)C2(O)c3ccccc3CCC2C1 (stereo unspecified)	2	1	6	-2	-2	.

Screening results from PubChem.
